Data on 2 molecules can be found in ChEMBL document CHEMBL4613315, “Design of First-in-Class Dual EZH2/HDAC Inhibitor: Biochemical Activity and Biological Evaluation in Cancer Cells” (ACS Med Chem Lett, 2020).

Broadly, the IC50 is the concentration at which inhibition is half-maximal. For orientation: inhibition means the drop in the measured response relative to a control, in per cent.

Molecules are shown by their SMILES.

The test system of assay [1] is U-937. Nature of the assay: Cytotoxicity against human U937 cells assessed as reduction in cell viability incubated for 72 hrs by CellTiter-Glo Luminescent cell viability assay. Format: functional, cell-based. To be noted: U-937, 72 h. In general terms: Cellular ATP, detected with luciferase, serves as a proxy for viable cell number.
Assay [2] is described as follows: Induction of apoptosis in human RH4 cells assessed as late apoptotic cells at 14 uM incubated for 72 hrs by annexin V-FITC staining based flow cytometry (reference value: 2.1 %). Format: functional. For orientation: Flow cytometry measures light scatter and fluorescence of single cells or particles in a stream.
Assay [3] addresses Histone deacetylase 4 (Homo sapiens, UniProt P56524). Nature of the assay: Inhibition of human recombinant HDAC4 using AMC-K(TFA)GL as substrate by fluorescence based assay.
For assay [4], the system named is U-937. Description: Induction of apoptosis in human U937 cells assessed as viable cells at 10 uM incubated for 72 hrs by annexin V-FITC staining based flow cytometry (reference value: 95.4 %). In kind it is functional. To be noted: U-937, 72 h, read-out: Activity.
The test system of assay [5] is THP-1. Nature of the assay: Cytotoxicity against human THP1 cells assessed as reduction in cell viability incubated for 72 hrs by CellTiter-Glo Luminescent cell viability assay. Format: functional, cell-based. To be noted: THP-1, 72 h. In short, it runs like this:
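Antiproliferative IC50 after 72 h of treatment. Values are means of three independent experiments, each measured in triplicate, ± SD.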

The nature of assay [6]: Induction of apoptosis in human RH4 cells assessed as necrotic cells at 28 uM incubated for 72 hrs by annexin V-FITC staining based flow cytometry (reference value: 0.4 %). Format: functional.
In assay [7] the target is T1, Histone deacetylase 8 (Homo sapiens, UniProt Q9BY41).
T1 sequence (Q9BY41 whole entry): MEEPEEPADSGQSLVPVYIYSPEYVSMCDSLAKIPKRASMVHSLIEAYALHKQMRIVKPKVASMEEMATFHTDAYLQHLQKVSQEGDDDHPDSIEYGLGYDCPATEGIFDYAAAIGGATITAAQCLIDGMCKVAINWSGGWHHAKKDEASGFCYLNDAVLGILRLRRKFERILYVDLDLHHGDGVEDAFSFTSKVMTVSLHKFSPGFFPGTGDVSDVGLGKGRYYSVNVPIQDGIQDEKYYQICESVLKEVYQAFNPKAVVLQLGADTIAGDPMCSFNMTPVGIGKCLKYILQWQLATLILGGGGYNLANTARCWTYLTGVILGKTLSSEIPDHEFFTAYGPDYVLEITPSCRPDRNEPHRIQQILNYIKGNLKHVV
Nature of the assay: Inhibition of human recombinant HDAC8 using AMC-K(Ac)GL as substrate by fluorescence based assay.

Assay [8] deals with U-937. Description: Cytotoxicity against human U937 cells assessed as reduction in cell viability at 25 uM in presence of vorinostat incubated for 72 hrs by CellTiter-Glo Luminescent cell viability assay relative to control. To be noted: U-937, 72 h. Format: functional. In short, it runs like this: (§1)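 Viability after 72 h of single-agent or combined treatment with the HDAC inhibitor (0.05–0.25 μM) and the EZH2 inhibitor. EZH2 inhibitor range: U937 5–25 μM; RH4 10–50 μM. Synergy was assessed by combination index and isobologram analysis.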

Assay [9] addresses T2, Protein deacetylase HDAC6 (Homo sapiens) (UniProt Q9UBN7).
T2 sequence (whole entry): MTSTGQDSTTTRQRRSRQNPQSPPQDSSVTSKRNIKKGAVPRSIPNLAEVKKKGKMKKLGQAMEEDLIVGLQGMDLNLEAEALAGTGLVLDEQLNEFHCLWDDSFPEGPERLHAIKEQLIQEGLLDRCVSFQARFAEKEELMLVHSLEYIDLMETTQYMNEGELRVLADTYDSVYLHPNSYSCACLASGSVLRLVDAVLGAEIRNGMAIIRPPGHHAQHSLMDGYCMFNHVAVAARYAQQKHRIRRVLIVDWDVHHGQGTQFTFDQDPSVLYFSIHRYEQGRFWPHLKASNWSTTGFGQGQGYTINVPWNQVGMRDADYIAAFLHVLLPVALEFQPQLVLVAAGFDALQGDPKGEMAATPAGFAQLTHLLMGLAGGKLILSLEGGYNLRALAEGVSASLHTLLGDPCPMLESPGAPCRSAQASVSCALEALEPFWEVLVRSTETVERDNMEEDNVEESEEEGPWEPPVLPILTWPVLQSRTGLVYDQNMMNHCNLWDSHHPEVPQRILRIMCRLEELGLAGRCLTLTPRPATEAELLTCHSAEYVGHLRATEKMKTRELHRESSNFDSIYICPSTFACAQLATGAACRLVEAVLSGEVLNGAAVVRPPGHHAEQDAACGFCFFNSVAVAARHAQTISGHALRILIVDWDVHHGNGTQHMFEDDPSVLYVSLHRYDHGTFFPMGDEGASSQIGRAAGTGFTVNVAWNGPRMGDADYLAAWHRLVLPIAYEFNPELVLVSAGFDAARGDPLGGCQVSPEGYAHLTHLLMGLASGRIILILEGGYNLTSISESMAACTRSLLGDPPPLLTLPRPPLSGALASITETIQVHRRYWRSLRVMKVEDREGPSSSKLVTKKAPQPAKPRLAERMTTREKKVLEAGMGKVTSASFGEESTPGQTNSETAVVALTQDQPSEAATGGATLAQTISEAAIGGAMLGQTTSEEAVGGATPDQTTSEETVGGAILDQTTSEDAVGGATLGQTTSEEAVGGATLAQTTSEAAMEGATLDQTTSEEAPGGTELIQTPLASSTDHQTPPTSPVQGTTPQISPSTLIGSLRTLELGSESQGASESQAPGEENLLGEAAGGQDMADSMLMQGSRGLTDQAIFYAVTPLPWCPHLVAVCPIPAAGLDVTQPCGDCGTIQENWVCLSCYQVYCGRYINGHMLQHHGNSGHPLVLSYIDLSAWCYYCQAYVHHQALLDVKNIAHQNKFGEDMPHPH
Description: Inhibition of HDAC6 in human RH4 cells assessed as acetylated alpha-tubulin level at 50 uM in presence of vorinostat incubated for 72 hrs by Western blot analysis (reference value: 1). In kind it is cell-based. In short, it runs like this: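 RH4 cells co-treated with EZH2 inhibitor at 50 μM plus HDAC inhibitor at 0.15 μM; Western blot after 72 or 96 h for H3K27me3 or acetyl-tubulin, vinculin loading control; densitometry normalized to loading control then DMSO vehicle.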
In general terms: A western blot detects proteins with antibodies after separation by electrophoresis.

Assay [10] can be described thus: Cytotoxicity against human RH4 cells assessed as combinational index measured at fraction affected value of 0.27 in presence of vorinostat at 10 uM incubated for 72 hrs by CellTiter-Glo Luminescent cell viability assay. Format: functional. In short, it runs like this:
as §1

Assay [11] can be described thus: Cytotoxicity against human RH4 cells assessed as reduction in cell viability at 50 uM in presence of vorinostat incubated for 72 hrs by CellTiter-Glo Luminescent cell viability assay relative to control. Format: functional. To be noted: Rh4, 72 h. In short, it runs like this: as §1
The subject of assay [12] is U-937. Nature of the assay: Cytotoxicity against human U937 cells assessed as combinational index measured at fraction affected value of 0.05 in presence of vorinostat at 1 uM incubated for 72 hrs by CellTiter-Glo Luminescent cell viability assay. Format: functional.
Assay [13] deals with U-937. Description: Cytotoxicity against human U937 cells assessed as combinational index measured at fraction affected value of […] in presence of vorinostat at 25 uM incubated for 72 hrs by CellTiter-Glo Luminescent cell viability assay. Format: functional.
Assay [14] concerns U-937. Nature of the assay: Cytotoxicity against human U937 cells assessed as reduction in cell viability at 25 uM incubated for 72 hrs by CellTiter-Glo Luminescent cell viability assay relative to control. Format: functional. To be noted: U-937, 72 h. In short, it runs like this:
as §1

Chain of Histone deacetylase 4 (P56524 whole entry): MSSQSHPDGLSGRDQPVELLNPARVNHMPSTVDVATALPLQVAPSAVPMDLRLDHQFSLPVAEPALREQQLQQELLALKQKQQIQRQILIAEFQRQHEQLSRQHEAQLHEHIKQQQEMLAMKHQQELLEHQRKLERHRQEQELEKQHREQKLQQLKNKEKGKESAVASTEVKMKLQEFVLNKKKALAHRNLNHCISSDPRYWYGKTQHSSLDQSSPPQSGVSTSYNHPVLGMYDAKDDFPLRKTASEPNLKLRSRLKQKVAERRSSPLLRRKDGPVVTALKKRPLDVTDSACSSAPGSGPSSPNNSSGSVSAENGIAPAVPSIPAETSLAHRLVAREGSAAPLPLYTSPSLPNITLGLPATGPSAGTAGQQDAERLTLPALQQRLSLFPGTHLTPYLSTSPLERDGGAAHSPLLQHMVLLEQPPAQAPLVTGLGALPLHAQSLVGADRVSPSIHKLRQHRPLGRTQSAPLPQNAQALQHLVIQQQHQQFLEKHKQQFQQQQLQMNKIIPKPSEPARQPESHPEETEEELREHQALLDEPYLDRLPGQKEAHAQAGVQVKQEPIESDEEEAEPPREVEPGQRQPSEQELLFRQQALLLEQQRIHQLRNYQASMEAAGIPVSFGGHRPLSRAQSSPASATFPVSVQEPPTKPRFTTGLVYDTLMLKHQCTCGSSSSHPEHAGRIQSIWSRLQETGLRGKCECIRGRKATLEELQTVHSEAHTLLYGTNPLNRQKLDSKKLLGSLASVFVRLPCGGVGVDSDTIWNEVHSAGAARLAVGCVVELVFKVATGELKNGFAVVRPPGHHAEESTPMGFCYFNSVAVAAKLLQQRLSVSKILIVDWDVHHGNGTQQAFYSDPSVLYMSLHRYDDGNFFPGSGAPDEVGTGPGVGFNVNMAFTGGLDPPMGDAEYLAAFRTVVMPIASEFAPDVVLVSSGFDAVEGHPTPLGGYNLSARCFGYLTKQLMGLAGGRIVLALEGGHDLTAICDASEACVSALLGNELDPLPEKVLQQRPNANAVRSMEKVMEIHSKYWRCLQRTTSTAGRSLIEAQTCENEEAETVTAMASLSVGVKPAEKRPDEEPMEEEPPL

With `Cc1cc(C)c(CNC(=O)c2cc(C)n(-c3cccc(NC(=O)CCCCCCC(=O)NO)c3)c2C)c(=O)[nH]1`, the concentration for half-maximal inhibition (IC50) in assay [1] was found to be 9 µM; in assay [3], 36.8 µM; in [5], 12 µM; in [7], 0.11 µM. The Activity is 3.2% in assay [2] and 0.4% in [6]. For the same molecule, in assay [4], the viability at 10 µM was determined as 95%.
Turning to `Cc1cc(C)c(CNC(=O)c2cc(C)n(-c3ccccc3)c2C)c(=O)[nH]1`, the inhibition at 25 µM in assay [8] is 90%; in [14], 25%. The fold change (FC) in [9] amounted to 2.4. Further, the CI in [10] is reported as 0.64; in assay [12], 3.34; in assay [13], 0.04. Further, the inhibition at 50 µM in assay [11] is greater than 60%.
